According to ChEMBL document CHEMBL1275524, “Activities of antifungal agents against yeasts and filamentous fungi: assessment according to the methodology of the European Committee on Antimicrobial Susceptibility Testing” (2008):
Values after ≈ are worked out from the molar mass of the structure shown.

Assays:
Candida albicans [1] = assay: Antifungal activity against Candida albicans; assay type: functional
Method in brief: (§1)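 Broth microdilution in flat-bottom plates in RPMI 1640 with 2% glucose; inoculum 0.5 × 105 to 2.5 × 10^5 CFU/ml. MICs were read spectrophotometrically at 24 h. AMB endpoint: ≥90% growth reduction vs drug-free control well. Azole and CPF endpoint: 50% reduction in optical density. MFC was taken as the lowest concentration giving 99% killing.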

Nakaseomyces glabratus [2] = assay: Antifungal activity against Candida glabrata; assay type: functional; method in brief: as §1
Candida parapsilosis [3] = assay: Antifungal activity against Candida parapsilosis; assay type: functional; conditions: Lodderomyces parapsilosis; method in brief: as §1
Pichia kudriavzevii [4] = assay: Antifungal activity against Candida krusei; assay type: functional
Method in brief: (§2)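 EUCAST broth microdilution for yeasts in flat-bottom plates, RPMI 1640 with 2% glucose, inoculum 0.5 × 105 to 2.5 × 10^5 CFU/ml. […] MFC is the lowest concentration giving 99% killing.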

Clavispora lusitaniae [5] = assay: Antifungal activity against Candida lusitaniae; assay type: functional; method in brief: as §1
Candida tropicalis [6] = assay: Antifungal activity against Candida tropicalis; assay type: functional; method in brief: as §1
[7] = system: Meyerozyma guilliermondii; assay: Antifungal activity against Candida guilliermondii; assay type: functional; method in brief: as §1
Saccharomyces cerevisiae [8] = assay: Antifungal activity against Saccharomyces cerevisiae; assay type: functional
Method in brief: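 Broth microdilution following EUCAST for fermentative yeasts, in flat-bottom plates with RPMI 1640 plus 2% glucose. Inoculum was 0.5 × 10^5 to 2.5 × 10^5 CFU/ml. End points were read spectrophotometrically at 24 h: ≥90% growth reduction versus a drug-free control for amphotericin B, and 50% OD reduction for azoles and caspofungin. MFC was the lowest concentration giving 99% killing.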

[9] = Antifungal activity against Cryptococcus neoformans var. neoformans; assay type: functional; conditions: Cryptococcus deneoformans
Method in brief: (§3)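 EUCAST yeast microdilution, modified for nonfermentative yeasts: plates were sealed and agitated at 350 rpm and 30°C for 48 h.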

Cryptococcus gattii [10] = assay: Antifungal activity against Cryptococcus neoformans var. gattii; assay type: functional, Cryptococcus bacillisporus; method in brief: as §3
Trichosporon inkin [11] = assay: Antifungal activity against Trichosporon inkin; assay type: functional
Method in brief: (§4)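 Nonfermentative yeasts were tested by the EUCAST microdilution recommendations with one change: plates were sealed and agitated at 350 rpm and 30°C for 48 h.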

Trichosporon asahii [12] = assay: Antifungal activity against Trichosporon asahii; assay type: functional; method in brief: as §4
Geotrichum candidum [13] = assay: Antifungal activity against Geotrichum candidum; assay type: functional
Aspergillus fumigatus [14] = assay: Antifungal activity against Aspergillus fumigatus; assay type: functional
Aspergillus terreus [15] = assay: Antifungal activity against Aspergillus terreus; assay type: functional
Aspergillus flavus [16] = assay: Antifungal activity against Aspergillus flavus; assay type: functional
Aspergillus niger [17] = assay: Antifungal activity against Aspergillus niger; assay type: functional
Rhizomucor = assay: Antifungal activity against Rhizomucor species; assay type: functional
Lichtheimia corymbifera = assay: Antifungal activity against Absidia corymbifera; assay type: functional
Absidia = assay: Antifungal activity against Absidia species; assay type: functional
[18] = Antifungal activity against Rhizopus microsporus var. oligosporus; assay type: functional
Method in brief: (§5)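 Broth microdilution following the EUCAST reference procedure for spore-forming moulds, in flat-bottom plates with RPMI 1640 plus 2% glucose. Inoculum was 2 × 10^5 to 5 × 10^5 CFU/ml. MICs were read visually at 24 and 48 h as 100% growth reduction versus a drug-free control for polyenes and azoles. MEC was used for caspofungin. Tests were run in duplicate and repeated twice.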

Rhizopus arrhizus = assay: Antifungal activity against Rhizopus oryzae; assay type: functional; method in brief: as §5
Rhizopus = assay: Antifungal activity against Rhizopus species; assay type: functional; method in brief: as §5
Mucor hiemalis = assay: Antifungal activity against Mucor hiemalis; assay type: functional
Mucor = assay: Antifungal activity against Mucor species; assay type: functional
Cunninghamella [19] = assay: Antifungal activity against Cunninghamella species; assay type: functional
Lomentospora prolificans = assay: Antifungal activity against Scedosporium prolificans; assay type: functional; method in brief: as §5
Scedosporium apiospermum = assay: Antifungal activity against Scedosporium apiospermum; assay type: functional; method in brief: as §5
Talaromyces marneffei = assay: Antifungal activity against Penicillium marneffei; assay type: functional
Penicillium sp. = assay: Antifungal activity against Penicillium species; assay type: functional
Fusarium solani = assay: Antifungal activity against Fusarium solani; assay type: functional
Fusarium oxysporum = assay: Antifungal activity against Fusarium oxysporum; assay type: functional
Sporothrix schenckii = assay: Antifungal activity against Sporothrix schenckii; assay type: functional; method in brief: as §5
Curvularia lunata = assay: Antifungal activity against Curvularia lunata; assay type: functional
Curvularia australiensis = assay: Antifungal activity against Bipolaris australiensis; assay type: functional
Method in brief: (§6)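 Dematiaceous fungi were tested by the EUCAST spore-forming mold reference procedure: flat-bottom microdilution plates, RPMI 1640 plus 2% glucose, inoculum 2 × 105 to 5 × 10^5 CFU/ml. Endpoints were read visually at 24 and 48 h. Polyenes and azoles: 100% growth reduction vs drug-free control. CPF: minimum effective concentration. Run in duplicate and repeated twice.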

[20] = Antifungal activity against Rhinocladiella aquaspersa; assay type: functional; method in brief: as §6
Candida albicans [21] = assay: Antifungal activity against Candida albicans by EUCAST method; assay type: functional; method in brief: as §1
Nakaseomyces glabratus [22] = assay: Antifungal activity against Candida glabrata by EUCAST method; assay type: functional; method in brief: as §1
Candida parapsilosis [23] = assay: Antifungal activity against Candida parapsilosis by EUCAST method; assay type: functional; conditions: Lodderomyces parapsilosis; method in brief: as §1
Pichia kudriavzevii [24] = assay: Antifungal activity against Candida krusei by EUCAST method; assay type: functional; method in brief: as §1
Clavispora lusitaniae [25] = assay: Antifungal activity against Candida lusitaniae by EUCAST method; assay type: functional; method in brief: as §1
Candida tropicalis [26] = assay: Antifungal activity against Candida tropicalis by EUCAST method; assay type: functional; method in brief: as §1
[27] = system: Meyerozyma guilliermondii; assay: Antifungal activity against Candida guilliermondii by EUCAST method; assay type: functional; method in brief: as §1
Saccharomyces cerevisiae [28] = assay: Antifungal activity against Saccharomyces cerevisiae by EUCAST method; assay type: functional; method in brief: as §2
[29] = Antifungal activity against Cryptococcus neoformans var. neoformans by EUCAST method; assay type: functional; conditions: Cryptococcus deneoformans; method in brief: as §3
Cryptococcus gattii [30] = assay: Antifungal activity against Cryptococcus neoformans var. gattii by EUCAST method; assay type: functional, Cryptococcus bacillisporus; method in brief: as §3
Trichosporon inkin [31] = assay: Antifungal activity against Trichosporon inkin by EUCAST method; assay type: functional; method in brief: as §4
Trichosporon asahii [32] = assay: Antifungal activity against Trichosporon asahii by EUCAST method; assay type: functional; method in brief: as §4
Geotrichum candidum [33] = assay: Antifungal activity against Geotrichum candidum by EUCAST method; assay type: functional
Aspergillus fumigatus [34] = assay: Antifungal activity against Aspergillus fumigatus by EUCAST method; assay type: functional
Aspergillus terreus [35] = assay: Antifungal activity against Aspergillus terreus by EUCAST method; assay type: functional
Aspergillus flavus [36] = assay: Antifungal activity against Aspergillus flavus by EUCAST method; assay type: functional
Aspergillus niger [37] = assay: Antifungal activity against Aspergillus niger by EUCAST method; assay type: functional
Cunninghamella [38] = assay: Antifungal activity against Cunninghamella species by EUCAST method; assay type: functional

**Q.** What does the source list for C[C@@H](c1ncncc1F)[C@](O)(Cn1cncn1)c1ccc(F)cc1F [VORICONAZOLE]?
**A.** MFC (Candida albicans [1]): 0.06 µg/mL (≈ 0.172 µM); MFC (Nakaseomyces glabratus [2]): > 4 µg/mL; MFC (Candida parapsilosis [3]): 0.06 µg/mL (≈ 0.172 µM); MFC (Pichia kudriavzevii [4]): 0.5 µg/mL (≈ 1.43 µM); MFC (Clavispora lusitaniae [5]): 0.06 µg/mL (≈ 0.172 µM); MFC (Candida tropicalis [6]): 0.12 µg/mL (≈ 0.344 µM); MFC [7]: 0.25 µg/mL (≈ 0.716 µM); MFC (Saccharomyces cerevisiae [8]): > 4 µg/mL; MFC [9]: 0.06 µg/mL (≈ 0.172 µM); MFC (Cryptococcus gattii [10]): 0.125 µg/mL (≈ 0.358 µM); MFC (Trichosporon inkin [11]): 0.03 µg/mL (≈ 0.0859 µM); MFC (Trichosporon asahii [12]): > 8 µg/mL; MFC (Geotrichum candidum [13]): > 4 µg/mL; MFC (Aspergillus fumigatus [14]): 0.5 µg/mL (≈ 1.43 µM); MFC (Aspergillus terreus [15]): 1 µg/mL (≈ 2.86 µM); MFC (Aspergillus flavus [16]): 1 µg/mL (≈ 2.86 µM); MFC (Aspergillus niger [17]): 2 µg/mL (≈ 5.73 µM); MFC (Rhizomucor): > 8 µg/mL; MFC (Lichtheimia corymbifera): > 8 µg/mL; MFC (Absidia): > 8 µg/mL; MFC [18]: > 8 µg/mL; MFC (Rhizopus arrhizus): > 8 µg/mL; MFC (Rhizopus): > 8 µg/mL; MFC (Mucor hiemalis): > 8 µg/mL; MFC (Mucor): > 8 µg/mL; MFC (Cunninghamella [19]): > 8 µg/mL; MFC (Lomentospora prolificans): > 8 µg/mL; MFC (Scedosporium apiospermum): > 8 µg/mL; MFC (Talaromyces marneffei): > 8 µg/mL; MFC (Penicillium sp.): > 8 µg/mL; MFC (Fusarium solani): > 8 µg/mL; MFC (Fusarium oxysporum): > 8 µg/mL; MFC (Sporothrix schenckii): > 8 µg/mL; MFC (Curvularia lunata): > 8 µg/mL; MFC (Curvularia australiensis): > 8 µg/mL; MFC [20]: > 8 µg/mL; MIC (Candida albicans [21]): 0.13 µg/mL (≈ 0.372 µM); MIC (Nakaseomyces glabratus [22]): 1.66 µg/mL (≈ 4.75 µM); MIC (Candida parapsilosis [23]): 0.08 µg/mL (≈ 0.229 µM); MIC (Pichia kudriavzevii [24]): 0.53 µg/mL (≈ 1.52 µM); MIC (Clavispora lusitaniae [25]): 0.07 µg/mL (≈ 0.2 µM); MIC (Candida tropicalis [26]): 0.48 µg/mL (≈ 1.37 µM); MIC [27]: 0.24 µg/mL (≈ 0.687 µM); MIC (Saccharomyces cerevisiae [28]): 0.29 µg/mL (≈ 0.83 µM); MIC [29]: 0.05 µg/mL (≈ 0.143 µM); MIC (Cryptococcus gattii [30]): 0.05 µg/mL (≈ 0.143 µM); MIC (Trichosporon inkin [31]): 0.05 µg/mL (≈ 0.143 µM); MIC (Trichosporon asahii [32]): 0.04 µg/mL (≈ 0.115 µM); MIC (Geotrichum candidum [33]): 0.25 µg/mL (≈ 0.716 µM); MIC (Aspergillus fumigatus [34]): 0.36 µg/mL (≈ 1.03 µM); MIC (Aspergillus terreus [35]): 0.29 µg/mL (≈ 0.83 µM); MIC (Aspergillus flavus [36]): 0.41 µg/mL (≈ 1.17 µM); MIC (Aspergillus niger [37]): 0.33 µg/mL (≈ 0.945 µM); MIC (Cunninghamella [38]): > 8 µg/mL
